Data published in ChEMBL document CHEMBL2440094, “Thiazolidinone-peptide hybrids as dengue virus protease inhibitors with antiviral activity in cell culture” (J Med Chem, 2013).
Active and inactive are the calls of the source. The calls are words filed in the database; no cut-off is given here.

System: Dengue virus
Assay: Competitive inhibition of Dengue virus NS2B-NS3 protease expressed in Escherichia coli BL 21 (DE3) using Abz-Nle-Lys-Arg-Arg-Ser-3-(NO2)Tyr as substrate by Cornish-Bowden plot analysis
Details: not given
In short: (§1)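 DEN2 NS2B–NS3 FRET assay run at inhibitor 0–6 μM (prior-series compounds 5–50 μM) and substrate 50, 100, 150 and 200 μM, in triplicate, with inner-filter correction. Ki from Dixon plots (1/v vs [I]) and Ki′ from Cornish-Bowden plots (S/v vs [I]). Inhibition mode assigned from these plots.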

Row | SMILES | inhibition
1 | CCCC[C@H](NC(=O)[C@H](CCCCN)NC(=O)[C@H](CCCNC(=N)N)NC(=O)c1ccc(/C=C2\SC(=O)N(CCc3ccccc3)C2=O)cc1)C(N)=O | Active
2 | CCCC[C@H](NC(=O)[C@H](CCCCN)NC(=O)[C@H](CCCNC(=N)N)NC(=O)c1ccc(/C=C2\SC(=O)N(Cc3ccccc3)C2=O)cc1)C(N)=O | Active

System: not listed separately
Assay: Permeability of the compound by PAMPA
Format: ADME
Details: read-out: permeability
In short: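 PAMPA with precoated trilayer lipid/oil/lipid membranes, donor wells holding 200 μM compound in PBS pH 7.4 (2% DMSO final), in triplicate. Incubated 5 h at room temperature. Donor and acceptor concentrations determined by UV plate reader or HPLC-UV against calibration curves. Pe and mass retention R calculated.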

Row | SMILES | Papp [×10⁻⁶ cm/s]
3 | CCCC[C@H](NC(=O)[C@H](CCCCN)NC(=O)[C@H](CCCNC(=N)N)NC(=O)c1ccc(/C=C2\SC(=O)N(CCc3ccccc3)C2=O)cc1)C(N)=O | 0.82

System: Dengue virus
Assay: Inhibition of Dengue virus NS2B-NS3 protease expressed in Escherichia coli BL 21 (DE3) using Abz-Nle-Lys-Arg-Arg-Ser-3-(NO2)Tyr as substrate at 50 uM after 15 mins
Details: not given

Row | SMILES | inhibition [%]
4 | CCCC[C@H](NC(=O)[C@H](CCCCN)NC(=O)[C@H](CCCNC(=N)N)NC(=O)c1ccc(/C=C2\SC(=O)N(CCc3ccccc3)C2=O)cc1)C(N)=O | 96.8
5 | CCCC[C@H](NC(=O)[C@H](CCCCN)NC(=O)[C@H](CCCNC(=N)N)NC(=O)c1ccc(/C=C2\SC(=O)N(Cc3ccccc3)C2=O)cc1)C(N)=O | 98.6

System: Huh-7
Assay: Cytotoxicity against human HuH7 cells at <50 uM after 48 hrs by firefly reporter assay
Format: cell-based
Details: huh-7, 48 h
In short: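 Uninfected Huh-7 cells stably expressing firefly luciferase, seeded 5000/well and incubated overnight at 37 °C. Compound added at 1.56–50 μM, plus 100, 200 and 400 μM, then incubated as for infected cells (further 48 h after the 4 h point). Firefly luminescence read with 70 μM luciferin and 2 mM ATP. Mean of three wells as percent of DMSO control.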

Row | SMILES | Activity
6 | CCCC[C@H](NC(=O)[C@H](CCCCN)NC(=O)[C@H](CCCNC(=N)N)NC(=O)c1ccc(/C=C2\SC(=O)N(CCc3ccccc3)C2=O)cc1)C(N)=O | Non-toxic
7 | CCCC[C@H](NC(=O)[C@H](CCCCN)NC(=O)[C@H](CCCNC(=N)N)NC(=O)c1ccc(/C=C2\SC(=O)N(Cc3ccccc3)C2=O)cc1)C(N)=O | Non-toxic

System: not listed separately
Assay: Inhibition of Dengue virus NS2B-NS3 protease expressed in Escherichia coli BL 21 (DE3) using Abz-Nle-Lys-Arg-Arg-Ser-3-(NO2)Tyr as substrate assessed as enzyme-inhibitor complex by Cornish-Bowden plot analysis
Details: in the assay text read “Dixon plot” for “Cornish-Bowden plot”
In short: as §1

Row | SMILES | Ki [µM]
8 | CCCC[C@H](NC(=O)[C@H](CCCCN)NC(=O)[C@H](CCCNC(=N)N)NC(=O)c1ccc(/C=C2\SC(=O)N(CCc3ccccc3)C2=O)cc1)C(N)=O | 1.8
9 | CCCC[C@H](NC(=O)[C@H](CCCCN)NC(=O)[C@H](CCCNC(=N)N)NC(=O)c1ccc(/C=C2\SC(=O)N(Cc3ccccc3)C2=O)cc1)C(N)=O | 1.7

System: not listed separately
Assay: Inhibition of Dengue virus NS2B-NS3 protease expressed in Escherichia coli BL 21 (DE3) using Abz-Nle-Lys-Arg-Arg-Ser-3-(NO2)Tyr as substrate assessed as enzyme-substrate-inhibitor complex by Cornish-Bowden plot analysis
Details: not given
In short: as §1

Row | SMILES | Ki [µM]
10 | CCCC[C@H](NC(=O)[C@H](CCCCN)NC(=O)[C@H](CCCNC(=N)N)NC(=O)c1ccc(/C=C2\SC(=O)N(CCc3ccccc3)C2=O)cc1)C(N)=O | > 10
11 | CCCC[C@H](NC(=O)[C@H](CCCCN)NC(=O)[C@H](CCCNC(=N)N)NC(=O)c1ccc(/C=C2\SC(=O)N(Cc3ccccc3)C2=O)cc1)C(N)=O | > 10

System: West Nile virus
Assay: Inhibition of West Nile virus NS2B-NS3 protease expressed in Escherichia coli BL 21 (DE3) using Abz-Gly-Leu-Lys-Arg-Gly-Gly-3-(NO2)Tyr as substrate at 50 uM after 15 mins
Details: not given

Row | SMILES | inhibition [%]
12 | CCCC[C@H](NC(=O)[C@H](CCCCN)NC(=O)[C@H](CCCNC(=N)N)NC(=O)c1ccc(/C=C2\SC(=O)N(CCc3ccccc3)C2=O)cc1)C(N)=O | 57.8
13 | CCCC[C@H](NC(=O)[C@H](CCCCN)NC(=O)[C@H](CCCNC(=N)N)NC(=O)c1ccc(/C=C2\SC(=O)N(Cc3ccccc3)C2=O)cc1)C(N)=O | 57.9

System: dengue virus type 2
Assay: Antiviral activity against Dengue virus 2 infected in human Huh-7 cells assessed as inhibition of viral replication after 48 hrs by luciferase reporter gene assay
Format: functional, organism-based
Details: Huh-7, 48 h
In short: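 Huh-7 cells seeded 5000/well, incubated overnight at 37 °C, then given compound (1.56–50 μM final, 2-fold series in DMEM with 10% FCS). Dengue 2 renilla luciferase reporter virus (MOI 10) added 4 h later. After 48 h at 37 °C, cells lysed and renilla luminescence read with coelenterazine. At least four wells per concentration, expressed relative to DMSO control. EC50 by nonlinear regression.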

Row | SMILES | EC50 [µM]
14 | CCCC[C@H](NC(=O)[C@H](CCCCN)NC(=O)[C@H](CCCNC(=N)N)NC(=O)c1ccc(/C=C2\SC(=O)N(CCc3ccccc3)C2=O)cc1)C(N)=O | 37.2
15 | CCCC[C@H](NC(=O)[C@H](CCCCN)NC(=O)[C@H](CCCNC(=N)N)NC(=O)c1ccc(/C=C2\SC(=O)N(Cc3ccccc3)C2=O)cc1)C(N)=O | > 50

System: not listed separately
Assay: Inhibition of Dengue virus NS2B-NS3 protease expressed in Escherichia coli BL 21 (DE3) using Abz-Nle-Lys-Arg-Arg-Ser-3-(NO2)Tyr as substrate after 15 mins
Details: not given

Row | SMILES | IC50 [µM]
16 | CCCC[C@H](NC(=O)[C@H](CCCCN)NC(=O)[C@H](CCCNC(=N)N)NC(=O)c1ccc(/C=C2\SC(=O)N(CCc3ccccc3)C2=O)cc1)C(N)=O | 3.5
17 | CCCC[C@H](NC(=O)[C@H](CCCCN)NC(=O)[C@H](CCCNC(=N)N)NC(=O)c1ccc(/C=C2\SC(=O)N(Cc3ccccc3)C2=O)cc1)C(N)=O | 2.9

Target: Prothrombin (Homo sapiens) (UniProt P00734)
Assay: Inhibition of thrombin (unknown origin) using Boc-Val-Pro-Arg-AMC as substrate at 25 uM after 10 mins by continuous fluorimetric assay
Details: not given
In short: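 Thrombin (10 nM) preincubated 15 min with inhibitor (25 μM final) in 50 mM Tris-HCl pH 7.5, 150 mM NaCl, 0.05% Tween 20. Boc-Val-Pro-Arg-AMC then added to 50 μM (Km 16 μM). Fluorescence (ex 355 nm, em 460 nm) followed for 10 min as slope. Triplicate; percent inhibition versus no-inhibitor control.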

Row | SMILES | inhibition [%]
18 | CCCC[C@H](NC(=O)[C@H](CCCCN)NC(=O)[C@H](CCCNC(=N)N)NC(=O)c1ccc(/C=C2\SC(=O)N(CCc3ccccc3)C2=O)cc1)C(N)=O | 15.3
19 | CCCC[C@H](NC(=O)[C@H](CCCCN)NC(=O)[C@H](CCCNC(=N)N)NC(=O)c1ccc(/C=C2\SC(=O)N(Cc3ccccc3)C2=O)cc1)C(N)=O | 17.3

System: Dengue virus
Assay: Displacement of aprotinin from Dengue virus NS2B-NS3 protease expressed in Escherichia coli BL 21 (DE3) by tryptophan fluorescence quenching assay
Details: not given
In short: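 Tryptophan quenching assay: DEN protease (4 μM) incubated with inhibitor at 0–50 μM, and also with inhibitor (50 μM) plus aprotinin (10 μM). Enzyme and aprotinin autofluorescence measured as negative control. Fluorescence read at ex 280 nm, em 330 nm; triplicate.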

Row | SMILES | inhibition
20 | CCCC[C@H](NC(=O)[C@H](CCCCN)NC(=O)[C@H](CCCNC(=N)N)NC(=O)c1ccc(/C=C2\SC(=O)N(CCc3ccccc3)C2=O)cc1)C(N)=O | Dose-dependent effect
21 | CCCC[C@H](NC(=O)[C@H](CCCCN)NC(=O)[C@H](CCCNC(=N)N)NC(=O)c1ccc(/C=C2\SC(=O)N(Cc3ccccc3)C2=O)cc1)C(N)=O | Dose-dependent effect
